ChEMBL document CHEMBL1151224, “Geranylgeraniol-type diterpenoids, boletinins A-J, from Boletinus cavipes as inhibitors of superoxide anion generation in macrophage cells” (J Nat Prod, 2004)

Experiments:
[1] = target: T1, Xanthine dehydrogenase/oxidase (Homo sapiens, UniProt P47989); assay: Inhibition of XOD at 25 uM relative to control
[2] = test system: Macrophage; assay: Radical scavenging activity in CD mouse macrophages assessed as inhibition of superoxide anion generation at 50 uM relative to control; format: functional
Method in brief: (§1)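 Superoxide anion (O2•-) generation was measured in macrophage cells stimulated with the tumor promoter 12-O-tetradecanoylphorbol-13-acetate (TPA), and test samples were evaluated for suppression of this TPA-induced generation.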

[3] = Cytotoxicity against CD mouse macrophages assessed as cell viability at 50 uM by trypan blue exclusion test; format: cell-based, Macrophage; conditions: read-out: Activity
[4] = target: T1, Xanthine dehydrogenase/oxidase; assay: Inhibition of XOD at 125 uM relative to control
[5] = test system: Macrophage; assay: Radical scavenging activity in CD mouse macrophages assessed as inhibition of superoxide anion generation at 25 uM relative to control; format: functional; method in brief: as §1

T1 sequence (P47989 whole entry): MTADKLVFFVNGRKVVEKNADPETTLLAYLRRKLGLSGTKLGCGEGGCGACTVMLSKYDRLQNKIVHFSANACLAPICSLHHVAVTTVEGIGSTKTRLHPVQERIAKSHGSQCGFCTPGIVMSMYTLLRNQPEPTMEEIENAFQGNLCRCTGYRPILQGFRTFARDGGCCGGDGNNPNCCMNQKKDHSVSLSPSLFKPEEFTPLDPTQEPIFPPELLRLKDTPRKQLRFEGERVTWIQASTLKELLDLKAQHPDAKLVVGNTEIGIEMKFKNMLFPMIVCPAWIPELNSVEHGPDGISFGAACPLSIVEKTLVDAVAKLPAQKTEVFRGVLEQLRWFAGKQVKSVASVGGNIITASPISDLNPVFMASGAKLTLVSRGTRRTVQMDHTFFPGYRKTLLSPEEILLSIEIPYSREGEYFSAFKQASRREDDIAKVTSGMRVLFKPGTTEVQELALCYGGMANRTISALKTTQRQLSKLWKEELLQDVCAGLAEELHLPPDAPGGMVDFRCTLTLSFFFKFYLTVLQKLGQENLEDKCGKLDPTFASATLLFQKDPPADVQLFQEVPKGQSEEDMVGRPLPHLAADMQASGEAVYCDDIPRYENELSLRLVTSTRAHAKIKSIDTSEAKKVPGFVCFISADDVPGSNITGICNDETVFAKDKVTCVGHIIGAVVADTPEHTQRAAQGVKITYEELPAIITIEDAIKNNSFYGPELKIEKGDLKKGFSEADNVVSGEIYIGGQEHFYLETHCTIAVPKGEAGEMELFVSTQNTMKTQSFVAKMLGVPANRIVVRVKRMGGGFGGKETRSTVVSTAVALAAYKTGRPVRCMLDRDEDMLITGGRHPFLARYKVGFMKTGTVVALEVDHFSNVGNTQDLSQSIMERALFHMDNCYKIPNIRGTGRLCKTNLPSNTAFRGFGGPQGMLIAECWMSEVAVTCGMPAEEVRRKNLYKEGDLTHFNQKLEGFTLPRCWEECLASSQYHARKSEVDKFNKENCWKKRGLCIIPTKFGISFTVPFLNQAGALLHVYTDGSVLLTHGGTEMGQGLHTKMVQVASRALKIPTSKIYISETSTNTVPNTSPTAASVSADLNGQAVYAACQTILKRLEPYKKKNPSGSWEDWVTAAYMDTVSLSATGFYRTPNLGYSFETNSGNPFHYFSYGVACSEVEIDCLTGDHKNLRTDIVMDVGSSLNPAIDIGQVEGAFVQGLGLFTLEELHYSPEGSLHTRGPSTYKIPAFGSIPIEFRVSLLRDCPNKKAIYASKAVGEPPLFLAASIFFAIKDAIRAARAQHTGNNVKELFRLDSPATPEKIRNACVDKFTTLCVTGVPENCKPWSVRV

SMILES: O=c1c(O)c(-c2ccc(O)c(O)c2)oc2cc(O)cc(O)c12 [QUERCETIN]
- inhibition at 25 µM [1]: 31%
- inhibition at 50 µM [2]: 28%
- viability at 50 µM [3]: 101%
- inhibition at 125 µM [4]: 72%
- inhibition at 25 µM [5]: 19%
